Experimental data gathered from unrelated publications.
Target: G protein-coupled receptor kinase 4 (GRK4, Homo sapiens, UniProt P32298)

COc1ncccc1-c1cnn2ccc(N3CCN(C(=O)OC(C)C)CC3)nc12 — remaining binding (binding, competition with immobilised ligand; 1 µM): 70%
N#CC1(c2ccccn2)CCN(Cc2cc(C(=O)O)c(=O)n3ccccc23)CC1 — remaining binding (cell-free assay, competition with immobilised ligand; 1 µM): 68%
Cn1cc(-c2cccc(N3CCc4c(sc5c4CC(C)(C)C5)C3=O)c2CO)cc(Nc2ccncn2)c1=O — inhibition (enzyme activity, inhibitor; 1 µM): -4%
Cn1cncc1[C@@](O)(COc1ccc(C#N)cc1-c1ccc(OC(F)(F)F)cc1)c1ccc(C#N)cc1 — remaining binding (cell-free assay, competition with immobilised ligand; 1 µM): 56%
O=c1[nH]c2ccccc2n1C1CCN(Cc2ccc(-c3[nH]c4cc5ncnc5cc4nc3-c3ccccc3)cc2)CC1 — remaining signal (cell-free assay; 0.5 µM): 104%
Cn1cc(-c2cc(F)cc(N3CCn4c(cc5c4CCCC5)C3=O)c2CO)cc(Nc2ccc(N3CCN(C4COC4)CC3)cn2)c1=O — inhibition (enzyme activity, inhibitor; 0.1 µM): 12%
CC(C)(C)c1cc(C=C(C#N)C#N)cc(Br)c1O — remaining activity (enzyme activity, inhibitor; 0.5 µM): 101%
Cc1nn(C)cc1-c1nc2c(N3CCN(Cc4ccc(Cl)cc4)CC3)c(Cl)cnc2[nH]1 — remaining binding (binding, competition with immobilised ligand; 1 µM): 41%
Nc1ncc(-c2nc(N3CCOCC3)nc(N3CCOCC3)n2)c(C(F)F)n1 — remaining binding (binding, competition with immobilised ligand; 10 µM): 74%
